# Measurements taken from article PMC10099996 (Chembiochem, 2022).
# Key:
# [1] = degradation product of bacitracin A; cited from earlier work
# [2] = formation in vivo limits systemic applications; cited from earlier work
# E. faecium E980 = experiment: MIC determination; type: cell-based; settings: Table 1; lysogeny broth (LB) supplemented with 0.3 mM ZnSO4; 37 °C, 18 h; visual inspection; median of a minimum of triplicates
# Outline: (§1)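 Strains from glycerol stocks are grown overnight on blood agar at 37 °C. A single colony goes into TSB and grows at 37 °C to OD600 0.5, then is diluted 100-fold in ZnSO₄-supplemented LB to 10⁶ CFU mL⁻¹. Test compounds are 2-fold serially diluted in the same medium, in triplicate, and mixed with an equal volume of inoculum. Plates are sealed under breathable membranes and incubated 18 h at 37 °C, shaking at 600 rpm. MIC is read visually.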
# S. aureus USA300 (MRSA) = experiment: MIC determination; type: cell-based; settings: Table 1; lysogeny broth (LB) supplemented with 0.3 mM ZnSO4; 37 °C, 18 h; visual inspection; median of a minimum of triplicates
# Outline: as §1
# [3] = system: S. aureus ATCC 29213 (MSSA); experiment: MIC determination; type: cell-based; settings: Table 1; lysogeny broth (LB) supplemented with 0.3 mM ZnSO4; 37 °C, 18 h; visual inspection; median of a minimum of triplicates
# Outline: as §1
# S. simulans 22 = experiment: MIC determination; type: cell-based; settings: Table 1; lysogeny broth (LB) supplemented with 0.3 mM ZnSO4; 37 °C, 18 h; visual inspection; median of a minimum of triplicates
# Outline: as §1
MIC E. faecium E980 (E. faecium E980) [µg/mL],MIC S. aureus USA300 (MRSA) (S. aureus USA300 (MRSA)) [µg/mL],MIC S. aureus ATCC 29213 (MSSA) [3] [µg/mL],MIC S. simulans 22 (S. simulans 22) [µg/mL],Compound,antibiotic activity [1],nephrotoxicity [2]
–,–,–,–,bacitracin F,inactive,nephrotoxic
0.5,2,1,0.5,CN[C@H](CC(C)C)C(=O)N[C@H]1C(=O)N[C@@H](CC(N)=O)C(=O)N[C@H]2C(=O)N[C@H]3C(=O)N[C@H](C(=O)N[C@H](C(=O)O)c4cc(O)cc(O)c4-c4cc3ccc4O)[C@H](O)c3ccc(c(Cl)c3)Oc3cc2cc(c3O[C@@H]2O[C@H](CO)[C@@H](O)[C@H](O)[C@H]2O[C@H]2C[C@](C)(N)[C@H](O)[C@H](C)O2)Oc2ccc(cc2Cl)[C@H]1O [Vancomycin],–,–
